Measured values from ChEMBL document CHEMBL1122307, “Mitomycin C and porfiromycin analogues with substituted ethylamines at position 7” (J Med Chem, 1983).
Values joined by “and” are separate entries in the source; they are usually repeats but may differ in a detail not shown here. Identical values can stand only once.

Columns and labels:
[1] = Partition coefficient (logP); format: physicochemical; conditions: octanol/water
P388 [2] = assay: Leukopenia % change in WBC at optimal dose on 3rd day.; format: functional, Mus musculus
P388 [3] = assay: Maximum % T/C against P-388 murine leukemia cells in mice.; format: functional, Mus musculus
Method in brief: (§1)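 P-388 ascites leukemia, 10⁶ cells implanted ip in female CDF₁ mice. Six mice per dose, with 10 saline-injected controls. A six-mouse mitomycin C group was run at each dose in the same experiment. % T/C = median survival time treated/control × 100 at the optimal dose. MED is the lowest dose giving T/C ≥ 125.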

P388 [4] = assay: Maximum % T/C with mitomycin C against P-388 murine leukemia cells in mice.; format: functional, Mus musculus; method in brief: as §1
P388 [5] = assay: Optimal dose required for antitumor activity against P-388 murine leukemia cells in mice.; format: functional, Mus musculus; method in brief: as §1
P388 [6] = assay: Minimum effective dose required for antitumor activity against P-388 murine leukemia cells; format: functional; conditions: Mus musculus, read-out: MED; method in brief: as §1
[7] = Therapeutic ratio as optimal dose/minimal effective dose; format: ADME; conditions: mouse, p388; read-out: TR
B16 [8] = assay: Median survival time (% T/C) after ip administration in B-16 melanoma in mice (dose mg/kg/day); format: functional, Mus musculus
Method in brief: (§2)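 B-16 melanoma in mice, run by the standard NCI protocol. Drug given ip on days 1, 4 and 7, ten mice per dose. Read-outs were median survival time as % T/C of controls and average body-weight change in g.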

B16 [9] = assay: (§3) Average weight change after ip administration in B-16 melanoma in mice (dose mg/kg/day); format: functional, Mus musculus; method in brief: as §2
B16 [10] = assay: Average weight change after ip administration of in B-16 melanoma in mice (dose mg/kg/day); format: functional, Mus musculus; method in brief: as §2
L1210 [11] = assay: Maximum % T/C against L-1210 leukemia cells in mice.; format: functional, Mus musculus
Method in brief: (§4)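 L-1210 leukemia in mice, run by the standard NCI protocol with one dose on day 1. % T/C is based on survival. Repeated assays are reported as both values.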

L1210 [12] = assay: Minimum effective dose required for antitumor activity against L-1210 leukemia cells in mice.; format: functional; conditions: Mus musculus, read-out: MED; method in brief: as §4
L1210 [13] = assay: Optimal dose required for antitumor activity L-1210 leukemia cells in mice.; format: functional, Mus musculus; method in brief: as §4
B16 [14] = assay: as §3; format: functional, Mus musculus; method in brief: as §2; remark: listed apart in the source

| SMILES | logP [1] | Change in WBC (P388 [2]) | T/C (P388 [3]) | T/C (P388 [4]) | Dose (P388 [5]) | minimal effective dose (P388 [6]) | selectivity ratio [7] | T/C (B16 [8]) | Average weight change (B16 [9]) | Average weight change (B16 [10]) | T/C (L1210 [11]) | minimal effective dose (L1210 [12]) | Dose (L1210 [13]) | Average weight change (B16 [14]) |
| --- | --- | --- | --- | --- | --- | --- | --- | --- | --- | --- | --- | --- | --- | --- |
| COC12[C@@H]3N[C@@H]3CN1C1=C(C(=O)/C(=N/CCO)C(C)=C1O)[C@@H]2COC(N)=O (some centres not stated) | -0.81 | -38% | 228% | 228% | 25.6 mg/kg | 1.6 mg/kg | 16 | – | – | – | – | – | – | – |
| CCSCC/N=C1/C(=O)C2=C(C(O)=C1C)N1C[C@H]3N[C@H]3C1(OC)[C@H]2COC(N)=O (some centres not stated) | 1.66 | – | 205% | 268% | 12.8 mg/kg | 1.6 mg/kg | 8 | 190% and 175% and 144% | -1.2 g and -0.8 g | -1.7 g | 141% | 12 mg/kg | 24 mg/kg | – |
| CCSCC/N=C1/C(=O)C2=C(C(O)=C1C)N1C[C@@H]3[C@@H](N3C)C1(OC)[C@H]2COC(N)=O (some centres not stated) | – | – | 200% | 322% | 25 mg/kg | 6.4 mg/kg | 4 | – | – | – | 143% | 24 mg/kg | 48 mg/kg | – |
| COC12[C@@H]3N[C@@H]3CN1C1=C(C(=O)C(NCCc3ccccc3)=C(C)C1=O)[C@@H]2COC(N)=O (some centres not stated) | 2.48 | – | – | 194% | 25.6 mg/kg | – | 16 | – | – | – | – | – | – | – |
| COC(C/N=C1/C(=O)C2=C(C(O)=C1C)N1C[C@H]3N[C@H]3C1(OC)[C@H]2COC(N)=O)OC (some centres not stated) | – | -44% | 200% | 224% | 6.4 mg/kg | 0.8 mg/kg | 8 | – | – | – | 151% | 6 mg/kg | 24 mg/kg | – |
| COCC/N=C1/C(=O)C2=C(C(O)=C1C)N1C[C@H]3N[C@H]3C1(OC)[C@H]2COC(N)=O (some centres not stated) | -0.12 | -57% | 205% | 268% | 12.8 mg/kg | 0.8 mg/kg | 16 | 190% | -0.4 g | -2 g | 143% | 6 mg/kg | 12 mg/kg | -1.7 g |
| COC12[C@@H]3N[C@@H]3CN1C1=C(C(=O)C(NCCN(C)C)=C(C)C1=O)[C@@H]2COC(N)=O (some centres not stated) | – | – | 233% | 161% | 12.8 mg/kg | 0.4 mg/kg | 32 | – | – | – | 136% | 6 mg/kg | 12 mg/kg | – |
| COC12[C@@H]3N[C@@H]3CN1C1=C(C(=O)C(N[C@@H]3CC3c3ccccc3)=C(C)C1=O)[C@@H]2COC(N)=O (some centres not stated) | – | – | 200% | 233% | 25.6 mg/kg | 1.6 mg/kg | 16 | – | – | – | – | – | – | – |
| CC/N=C1/C(=O)C2=C(C(O)=C1C)N1C[C@H]3N[C@H]3C1(OC)[C@H]2COC(N)=O (some centres not stated) | 0.35 | – | 250% | 322% | 12.8 mg/kg | 0.8 mg/kg | 32 | – | – | – | – | – | – | – |
| COC12[C@@H](COC(N)=O)C3=C(C(=O)C(C)=C(NCCCl)C3=O)N1C[C@@H]1[C@H]2N1C (some centres not stated) | – | – | – | >300% | 51.2 mg/kg | – | 8 | – | – | – | – | – | – | – |
| COC12[C@@H]3N[C@@H]3CN1C1=C(C(=O)C(NCCCl)=C(C)C1=O)[C@@H]2COC(N)=O (some centres not stated) | 0.74 | -7% | – | 245% | 12.8 mg/kg | – | 8 | – | – | – | – | – | – | – |
| COC12[C@@H](COC(N)=O)C3=C(C(O)=C(C)/C(=N\CCS)C3=O)N1C[C@@H]1[C@H]2N1C (some centres not stated) | – | – | 179% | 268% | 25.6 mg/kg | 3.2 mg/kg | 8 | – | – | – | 129% | 12 mg/kg | 48 mg/kg | – |
| COC12[C@@H]3N[C@@H]3CN1C1=C(C(=O)/C(=N/CCc3ccc(O)cc3)C(C)=C1O)[C@@H]2COC(N)=O (some centres not stated) | – | – | 218% | 288% | 25.6 mg/kg | 1.6 mg/kg | 16 | – | – | – | 125% | 12 mg/kg | 48 mg/kg | – |
| COC12[C@@H]3N[C@@H]3CN1C1=C(C(=O)C(NCCc3ccc(O)c(O)c3)=C(C)C1=O)[C@@H]2COC(N)=O (some centres not stated) | – | – | 139% | 233% | 12.8 mg/kg | 12.8 mg/kg | 1 | – | – | – | – | – | – | – |
| COC12[C@@H]3N[C@@H]3CN1C1=C(C(=O)/C(=N/CCN)C(C)=C1O)[C@@H]2COC(N)=O (some centres not stated) | -0.84 | – | 178% | 156% | 3.3 mg/kg | 0.4 mg/kg | 8 | – | – | – | – | – | – | – |
| COC12[C@@H]3N[C@@H]3CN1C1=C(C(=O)/C(=N/CCN3CCCC3)C(C)=C1O)[C@@H]2COC(N)=O (some centres not stated) | – | -64% | 194% | 211% | 12.8 mg/kg | 0.4 mg/kg | 32 | – | – | – | 125% | 5 mg/kg | 5 mg/kg | – |
| CCN1CCCC1C/N=C1/C(=O)C2=C(C(O)=C1C)N1C[C@H]3N[C@H]3C1(OC)[C@H]2COC(N)=O (some centres not stated) | – | -29% | 217% | 211% | 12.8 mg/kg | 0.8 mg/kg | 16 | – | – | – | – | – | – | – |
| COC12[C@@H]3N[C@@H]3CN1C1=C(C(=O)/C(=N/CCN3CCOCC3)C(C)=C1O)[C@@H]2COC(N)=O (some centres not stated) | – | – | 150% | 211% | 25.6 mg/kg | 6.4 mg/kg | 4 | – | – | – | 132% | 48 mg/kg | 96 mg/kg | – |
| COC12[C@@H]3N[C@@H]3CN1C1=C(C(=O)C(NCCC#N)=C(C)C1=O)[C@@H]2COC(N)=O (some centres not stated) | -0.49 | -40% | 232% | 268% | 6.4 mg/kg | 0.4 mg/kg | 16 | – | – | – | 130% | 3 mg/kg | 12 mg/kg | – |
| COC12[C@@H]3N[C@@H]3CN1C1=C(C(=O)/C(=N/CCF)C(C)=C1O)[C@@H]2COC(N)=O (some centres not stated) | 0.18 | – | >316% | 268% | 6.4 mg/kg | 0.4 mg/kg | 16 | – | – | – | – | – | – | – |
